Sampled rows, rich in hits. Any-hit rate of the full collection: about 3%.
TAAR1 antagonist: human TAAR1 antagonists, primary screen, Fluo-8 calcium fluorescence, CHO RD-HGA16 cells | 360,000 tested, 1.5% active | antagonist | inhibition, % at 3 µM;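 active = inhibition above a per-plate cutoff, the mean inhibition of test compounds on that plate plus 3 SD, cut at about 49% in these data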
Target sequence (Q96RJ0 whole entry, looked up): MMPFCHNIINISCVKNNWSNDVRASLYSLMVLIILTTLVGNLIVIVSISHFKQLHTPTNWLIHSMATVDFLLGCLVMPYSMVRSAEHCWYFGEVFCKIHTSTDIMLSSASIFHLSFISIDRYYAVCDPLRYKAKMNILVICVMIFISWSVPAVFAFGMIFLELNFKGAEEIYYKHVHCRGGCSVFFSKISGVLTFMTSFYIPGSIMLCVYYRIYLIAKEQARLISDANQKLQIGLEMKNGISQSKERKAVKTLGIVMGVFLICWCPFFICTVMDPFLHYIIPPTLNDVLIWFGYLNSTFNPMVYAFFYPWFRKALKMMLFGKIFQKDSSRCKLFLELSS
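Test system: CHO RD-HGA16 cells bearing hTAAR1 | Reagent: β-PEA, EC80 | Compound dosing: 3 µM, single point | Schedule: Dye loading 75 min at 37 °C, then 30 min room temperature | Signal: Calcium fluorescence with Fluo-8 | Evaluation: Percent inhibition of PEA-evoked calcium signal, max/basal emission ratio | Control set: DMSO-only wells and EC80 β-PEA-stimulated wells | Repeats: Singlicate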
M4 ag: human M4 muscarinic receptor agonists, primary screen, CHO-K1 cells, Fluo-8 calcium fluorescence; 360,000 tested, 0.14% active; activation, % at 3 µM; CHO-K1 hM4/Gqi5; vehicle 0%, full acetylcholine response 100%; Muscarinic acetylcholine receptor M4 (Homo sapiens), P08173;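 active = activation above the run mean over all test wells plus 3 SD, cut at about 32% in these data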;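 note: peak over basal fluorescence ratio per well then scaled between controls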
M4 PAM: human M4 muscarinic receptor positive allosteric modulators, primary screen, CHO-K1 cells, Fluo-8 calcium fluorescence; CHO-K1 hM4/Gqi5, ACh EC20; 0% = ACh EC20, 100% = maximal ACh; activation, % at 3 µM; 360,000 tested, 0.4% active; AID 624126, 2012;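 active = activation above its plate's cutoff, the mean activation of sample wells plus 3 SD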
TAAR1 agonist: human TAAR1 agonists, primary screen, Fluo-8 calcium fluorescence, CHO RD-HGA16 cells; Trace amine-associated receptor 1 (Homo sapiens), Q96RJ0; vehicle wells 0%, saturating PEA agonist 100%; activation, % at 3 µM; 360,000 tested, 0.99% active; AID 624467, 2012;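 active = activation above the mean activation of all test compounds in the run plus 3 SD, cut at about 38% in these data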
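Test system: RD-HGA16 (CHO) cells co-expressing Gα16 and hTAAR1 / Benchmarks: DMSO vehicle as 0%, PEA at EC100 as 100% / Repeats: no replicates (n 1) / Measure: % activation from peak over basal fluorescence ratio, DMSO-to-PEA scaled / Timing: 17-24 h plating, Fluo-8 75 min 37 °C, 30 min RT / Technique: kinetic Fluo-8 calcium fluorescence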
M4 antag: human M4 muscarinic receptor antagonists, primary screen, CHO cells, Fluo-8 calcium fluorescence | Muscarinic acetylcholine receptor M4 (Homo sapiens), P08173 | CHO-hM4 cells, ACh EC80 | inhibition, % at 3 µM | 360,000 tested, 0.73% active | AID 624125, 2012;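 active = inhibition above its plate's cutoff, the mean inhibition of sample wells plus 3 SD, cut at about 27% in these data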
Large screens that a line does not name were inactive; ! = not confirmed by another sample.

C=CCC(O)(CCN1CCCCC1)c1ccccc1 (configuration not stated)	M4 antag 33
O=C(N/N=C/c1ccc2c(c1)OCO2)c1ccc(COc2cccc3cccnc23)cc1	TAAR1 antagonist 49
COCCNC(=O)C(OC(=O)CC1Sc2ccccc2NC1=O)c1ccncc1 (configuration not stated)	none
COc1cccc(/C=N/Nc2ccnc(=O)[nH]2)c1O	none
O=C(O)CCN1C(=O)C2C3C=CC(C3)C2C1=O (configuration not stated)	none
O=C(NCCc1ccccc1)c1ccc(Cl)c(S(=O)(=O)N2CCCC2)c1	none (no result: TAAR1 antagonist, TAAR1 agonist)
C[C@@]12C(=O)Nc3cc(F)c(F)cc3C(=O)N1[C@H]1c3ccccc3OC[C@@H]1[C@@H]2c1ccccc1	M4 antag 71
COCCN(C(=O)COC(=O)c1ccccc1Oc1ccccc1)c1c(N)n(Cc2ccccc2)c(=O)[nH]c1=O	none
C[C@H](O)[C@@H]1C(=O)N2CCc3c([nH]c4c(-c5ccccc5)cccc34)[C@@H]2C[C@@H]1N(C)CC1CCCCC1	none (no result: M4 ag, M4 PAM, M4 antag)
NC(c1csc(NC(=O)Nc2cccc(Cl)c2)n1)C1CCCCC1 (configuration not stated)	M4 ag 37.6, M4 antag 38.6
O=c1ccc2cc3c([nH]c4ccc(Br)cc43)oc-2c1O	TAAR1 agonist 38
CC1CN(S(=O)(=O)c2ccc(NC(=O)c3cc(-c4ccccc4O)n[nH]3)cc2)CC(C)O1 (configuration not stated)	none
CCCCCCCCN1C(=O)[C@H](CC(=O)NCCCCc2ccccc2)C[C@@]2(C(=O)OC)CCCCC=C12	none
O=C(Nc1ccc(/C=C/c2nc3ccccc3o2)cc1)c1c(F)cccc1F	TAAR1 antagonist 53
Cc1ccc(NC(=O)C(Nc2ccccc2)c2ccccc2)cc1 (configuration not stated)	none
CCN(CC)C(=O)C1=C(C)N(CCCN2CCCC2=O)C(=O)C(CC(=O)NC2CCCCC2)C1 (configuration not stated)	none
CCN(CC)c1ncn(Cc2c(Cl)cccc2Cl)c2ncnc1-2	M4 PAM 52
CCOC(=O)N1CCN(C(=O)C[C@H]2C[C@@]3(C(=O)OC)C(=C[C@H](C(C)C)O[C@@H]3C3CC3)N(Cc3ccccc3)C2=O)CC1	none (no result: M4 ag, M4 PAM, M4 antag)
CN(Cc1ccccc1)C(=O)CN1CCN(C(c2ccccc2)c2ccccc2)CC1	M4 antag 50
CNC[C@@H]1OCc2ccccc2-c2c(n(C)c3ccccc23)C(=O)N([C@H](C)CO)C[C@@H]1C	none
CC(=O)NCCC(=O)Nc1nc(-c2c[nH]c3ccccc23)cs1	M4 PAM 15.8
OC(CCN1CCCCC1)(c1ccccc1)c1ccccc1	M4 antag 100
c1ccc(-c2noc(-c3ccno3)n2)nc1	none
C=C(CN(C)C)C(=O)c1ccc2c(c1)OCO2	none
COc1ccc(CNC(=O)Nc2nc(C(N)Cc3ccc(Cl)cc3)cs2)cc1 (configuration not stated)	TAAR1 antagonist 66, TAAR1 agonist 50, M4 antag 33
CCC(C)(C(=O)Nc1c(C)cccc1C)N(C)C(=O)c1ccc2ccccc2n1 (configuration not stated)	M4 antag 37
COc1ccc(-n2c(O)c(/C=N/NS(=O)(=O)c3ccc(C)c([N+](=O)[O-])c3)c3ccccc3c2=O)cc1OC	TAAR1 agonist 42
CC(O)(c1cccc(F)c1)c1nc(-c2cccc(C#N)c2)cs1 (configuration not stated)	none
CC1Cc2ccccc2N1S(=O)(=O)c1cccc(C(=O)NCCCO)c1 (configuration not stated)	none
Cc1ccc(NC(=O)C(C)c2ccc(-c3ccccc3)c(F)c2)cc1 (configuration not stated)	TAAR1 antagonist 55
CC1Sc2ccc(S(=O)(=O)N3CCC(C(=O)Nc4ccc(Cl)cc4)CC3)cc2NC1=O (configuration not stated)	M4 antag 30
O=C(Nc1ccc(N2CCN(c3ncccc3C(F)(F)F)CC2)nc1)c1cccs1	TAAR1 antagonist 75, M4 antag 27
O=C(CC1Sc2ccccc2NC1=O)OC(C(=O)NCCc1ccccc1)c1cccnc1 (configuration not stated)	TAAR1 antagonist 52.7
CC(=O)c1ccccc1OCC(O)CN1CCN(C(c2ccccc2)c2ccccc2)CC1 (configuration not stated)	M4 antag 35
O=C(CNC1CCCCC1)N1CCc2ccccc2C1	M4 antag 30
Nc1[nH]c(C(=O)c2ccccc2)c(-c2ccc3ccccc3c2)c1C(=O)NCc1cccc2ccccc12	none (no result: M4 ag, M4 PAM, M4 antag)
CCN(CC)CCCOC(=O)C1(c2ccccc2)CCCC1	M4 antag 95.5
CCOC(=O)c1c(C)[nH]c(C(=O)COC(=O)[C@H](C)N2C(=O)C3CCCCC3C2=O)c1C (some centres not stated)	TAAR1 antagonist 56
Brc1ccc(OCc2ccccc2)c(CNCc2ccncc2)c1	TAAR1 antagonist 70.1, M4 antag 29.4
COc1cccc2sc(Nc3nc(-c4ccccn4)cs3)nc12	M4 antag 37 (no result: TAAR1 antagonist, TAAR1 agonist)
COC(=O)[C@]12C[C@H](CC(=O)N3CCCCC3)C(=O)N(Cc3ccc4c(c3)OCO4)C1=C[C@H](C(C)(C)C)O[C@@H]2C	none (no result: M4 ag, M4 PAM, M4 antag)
C[C@@H]1NS(=O)(=O)c2c(F)cccc2O[C@@H]1c1ccccc1	none (no result: M4 ag, M4 PAM, M4 antag)
COc1ccc(NC2c3ccccc3C(=O)N2c2ccccn2)cc1Cl (configuration not stated)	M4 antag 79
CCCCCCCCCCOC(=O)Cn1c(COc2cccc(C)c2)[n+](C)c2ccccc21	TAAR1 antagonist 65.1, TAAR1 agonist 41.6, M4 antag 38.0
O=C(C(=O)N1CCN(c2ccncc2)CC1)c1cccc(Br)c1	none
CCc1cc2c(nc1CC)CCCN2CCOC	none (no result: M4 ag, M4 PAM, M4 antag)
CCN1CCN(C(=O)/C=C/c2ccc(OC)cc2)CC1	M4 PAM 12
CCOC(=O)C1=CCN(S(=O)(=O)c2ccc(C)cc2)C1c1ccc(CC)cc1 (configuration not stated)	none
Cc1ccc(-c2nc3ccccc3[nH]2)cc1NC(=O)c1ccc2c(c1)OCO2	none
CCCCOc1ccc(S(=O)(=O)NC(=O)C2(C)CCN2C(=O)CCc2ccccc2)cc1 (configuration not stated)	none

Screening results (PubChem BioAssay)
